As usually defined, the IC50 is the midpoint of a concentration-inhibition curve. What is called inhibition is the change of the read-out against control, counted positive when it falls. The term Ki denotes a dissociation constant, usually derived from enzyme kinetics or from competition with a known ligand.

Seven compounds from ChEMBL document CHEMBL5550195, “Synthesis and in vitro evaluation of novel amino-phenylmethylene-imidazolone 5-HT2A receptor antagonists” (RSC Med Chem, 2024) can be followed below.

Each structure is given as a SMILES string. Calls of active or inactive are those of the source. The calls are words filed in the database; no cut-off is given here.

A short description of data set [1]: Kinetic solubility of compound in PBS at pH 7.4 incubated for 2 hrs in shaker by LC-MS/MS analysis. It is filed as physicochemical. To be noted: read-out: Kinetic_solubility. In outline:
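Compound from 10 mM DMSO stock was added in duplicate to pH 7.4 PBS, 30 µL into 970 µL, and stirred/shaken at 1100 rpm for 2 h at room temperature. The mixture was vacuum filtered and the filtrate diluted in methanol/DMSO. Quantification was by LC-MS/MS (positive ESI, MRM) against 3 µM standards, with progesterone as positive control. The assay upper limit was 300 µM.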

Data set [2] concerns the target T1, 5-hydroxytryptamine receptor 2A (Homo sapiens, UniProt P28223). Nature of the data set: Displacement of [3H] Ketanserin from 5HT2A receptor (unknown origin) at 10 uM incubated for 0.5 hrs by microbeta2 plate reader assay relative to control. To be noted: for inhibition: filed as antagonist. In a few lines: (§1)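 Filtration binding on 5-HT2A membranes. Serially diluted compound, with ketanserin as reference, was mixed with membrane and [3H]ketanserin, with separate nonspecific-binding wells, and shaken at 300 rpm. Mixtures were filtered through PEI-soaked GF filter plates and washed 4× with cold buffer. Filters were dried 1 h at 50 °C and bound 3H was counted by scintillation. IC50 came from dose-response fits and Ki was also reported; the top dose was 10000 nM.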

Data set [3] addresses T1, 5-hydroxytryptamine receptor 2A. Kind of data set: Agonist activity at 5-HT2A receptor (unknown origin) assessed as IP1 accumulation at 0.0004 to 10 uM incubated for 1 hr by HTRF method. It is filed as functional. The settings on record: dose 0.0004-10 µM. In a few lines: (§2)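 IP-One HTRF immunoassay for 5-HT2A Gαq signalling. Cells were seeded at 7,500 per well and given varying doses of compound. The agonist-mode reference was serotonin and the antagonist-mode reference was methiothepin. Incubation was 1 h at 37 °C, then lysis with d2-labelled IP1 and terbium cryptate anti-IP1 antibody for 1 h at room temperature. Fluorescence was read at 615/665 nm. IP1 was quantified against a 9-point standard curve, 4-fold from 7,700 nM, run in duplicate. Values came from log(inhibitor) vs response, variable-slope fit.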
A general note: In TR-FRET formats the signal depends on donor and acceptor labels being close together.

Data set [4] shares this target. Nature of the data set: Antagonist activity at 5-HT2A receptor (unknown origin) assessed as inhibition of 5-HT stimulated IP1 production incubated for 1 hr by HTRF method. It counts as functional. In a few lines:
as §2

For data set [5] the target is unchanged. Kind of data set: Antagonist activity at 5-HT2A receptor (unknown origin) assessed as inhibition of 5-HT stimulated IP1 production at 10 uM incubated for 1 hr by HTRF method relative to control. On the set-up: scale not given: the % may be the effect or the level left. It is filed as functional. The settings on record: filed as antagonist. In outline:
as §2

Data set [6] shares this target. Nature of the data set: Displacement of [3H] Ketanserin from 5HT2A receptor (unknown origin) incubated for 0.5 hrs by microbeta2 plate reader assay. In outline: as §1

T1 sequence (P28223 whole entry): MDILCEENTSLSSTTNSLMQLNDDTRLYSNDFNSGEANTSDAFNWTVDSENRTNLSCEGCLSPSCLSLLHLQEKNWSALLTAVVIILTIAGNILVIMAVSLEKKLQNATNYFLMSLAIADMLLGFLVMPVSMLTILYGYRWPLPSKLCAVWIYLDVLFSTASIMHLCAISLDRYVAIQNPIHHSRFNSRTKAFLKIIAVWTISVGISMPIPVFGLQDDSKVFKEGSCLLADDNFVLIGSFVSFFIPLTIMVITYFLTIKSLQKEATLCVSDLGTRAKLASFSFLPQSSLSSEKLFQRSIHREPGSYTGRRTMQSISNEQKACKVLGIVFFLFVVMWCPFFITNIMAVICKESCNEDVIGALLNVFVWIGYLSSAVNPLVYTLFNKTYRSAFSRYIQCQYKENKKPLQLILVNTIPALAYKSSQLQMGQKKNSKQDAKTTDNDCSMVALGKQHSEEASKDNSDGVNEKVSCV

On to `COc1cc(/C=C2\C(=O)N=C(N)N2C)cc(OC)c1OC.Cl`, for which the solubility kinetic at 2 h in data set [1] is not below 20 µM. Also, the outcome in data set [2] was inactive.

Consider `COc1cc(/C=C2\C(=O)N=C(N)N2C)c(OC)cc1Br.Cl`, for which the solubility kinetic at 2 h in data set [1] was not below 20 µM.

For `COc1ccc(OC)c(/C=C2\N=C(N)NC2=O)c1.Cl`, the outcome in data set [3] was inactive. For the same compound, the solubility kinetic at 2 h in data set [1] was not below 20 µM. For the same compound, the concentration for half-maximal inhibition (IC50) in data set [4] turned out to be 887 nM. Moreover, in data set [5], the Activity came to 93%. Also, in data set [2], the inhibition came to 95%. In data set [6], this compound had a Ki of 233 nM.

For `COc1cc(/C=C2\C(=O)N(C)C(=N)N2C)cc(OC)c1OC.Cl`, the solubility kinetic at 2 h in data set [1] was not below 20 µM. The result in data set [2] was inactive.

As to `COc1cc(/C=C2\N=C(N)NC2=O)c(OC)cc1Br.Cl`, the outcome in data set [3] was inactive. Also, the solubility kinetic at 2 h in data set [1] is not below 20 µM. In addition, the concentration for half-maximal inhibition (IC50) in data set [4] came out at 58 nM. In data set [5], the Activity was 100%. Further, the inhibition in data set [2] worked out at 97%. Affinity in data set [6] was put at a Ki of 19 nM.

As for `COc1ccc(OC)c(/C=C2\C(=O)N=C(N)N2C)c1.Cl`, the solubility kinetic at 2 h in data set [1] was not below 20 µM. Moreover, the Ki in data set [6] is more than 3880 nM.

With `COc1cc(/C=C2\N=C(N)NC2=O)cc(OC)c1OC.Cl`, the solubility kinetic at 2 h in data set [1] was not below 20 µM. Moreover, the outcome in data set [2] was inactive.
